In brackets after ≈: the same amount, converted by molar mass.
How the values were obtained:
Staphylococcus aureus [1] = test: Antibacterial activity against Staphylococcus aureus ATCC 6538 after 24 hrs by microdilution method; type: functional; details: ATCC 6538, 24 h
Outline: (§1)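 Broth microdilution in 96-well plates. Bacterial suspensions were adjusted in sterile saline to 1.0 × 10⁵ CFU/ml, prepared daily and kept at 4 °C. Compound was added to LB broth with 1.0 × 10⁴ CFU per well and shaken at 160 rpm for 24 h at […] (so in the source). MIC is the lowest concentration with no visible growth under a binocular microscope. OD655 was also read. Duplicate, repeated three times.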

Bacillus cereus [2] = test: Antibacterial activity against clinical isolate of Bacillus cereus after 24 hrs by microdilution method; type: functional; outline: as §1
Micrococcus flavus [3] = test: Antibacterial activity against Micrococcus flavus ATCC 10240 after 24 hrs by microdilution method; type: functional; details: ATCC 10240, 24 h; outline: as §1
Listeria monocytogenes [4] = test: Antibacterial activity against Listeria monocytogenes NCTC 7973 after 24 hrs by microdilution method; type: functional; details: NCTC 7973, 24 h; outline: as §1
Pseudomonas aeruginosa [5] = test: Antibacterial activity against Pseudomonas aeruginosa ATCC 27853 after 24 hrs by microdilution method; type: functional; details: ATCC 27853, 24 h; outline: as §1
Salmonella typhimurium [6] = test: Antibacterial activity against Salmonella Typhimurium ATCC 13311 after 24 hrs by microdilution method; type: functional, Salmonella enterica subsp. enterica serovar Typhimurium; details: Salmonella enterica, ATCC 13311, 24 h; outline: as §1
Escherichia coli [7] = test: Antibacterial activity against Escherichia coli ATCC 35210 after 24 hrs by microdilution method; type: functional; details: ATCC 35210, 24 h; outline: as §1
Enterococcus faecalis [8] = test: Antibacterial activity against Enterococcus faecalis isolated from human after 24 hrs by microdilution method; type: functional; outline: as §1
Staphylococcus aureus [9] = test: Antibacterial activity against Staphylococcus aureus ATCC 6538 incubated for 24 hrs followed by serial sub-cultivation for 24 hrs by microdilution method; type: functional; details: ATCC 6538, 24 h
Outline: (§2)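 MBC: after the 24 h LB broth microdilution (1.0 × 10⁴ CFU per well, 160 rpm), wells were serially sub-cultured into fresh broth plates and incubated a further 24 h. MBC is the lowest concentration with no visible growth, taken as 99.5% killing of the original inoculum. Duplicate, repeated three times.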

Bacillus cereus [10] = test: Antibacterial activity against clinical isolate of Bacillus cereus incubated for 24 hrs followed by serial sub-cultivation for 24 hrs by microdilution; type: functional; outline: as §2
Micrococcus flavus [11] = test: Antibacterial activity against Micrococcus flavus ATCC 10240 incubated for 24 hrs followed by serial sub-cultivation for 24 hrs by microdilution; type: functional; details: ATCC 10240, 24 h; outline: as §2
Listeria monocytogenes [12] = test: Antibacterial activity against Listeria monocytogenes NCTC 7973 incubated for 24 hrs followed by serial sub-cultivation for 24 hrs by microdilution; type: functional; details: NCTC 7973, 24 h; outline: as §2
Pseudomonas aeruginosa [13] = test: Antibacterial activity against Pseudomonas aeruginosa ATCC 27853 incubated for 24 hrs followed by serial sub-cultivation for 24 hrs by microdilution; type: functional; details: ATCC 27853, 24 h; outline: as §2
Salmonella typhimurium [14] = test: Antibacterial activity against Salmonella Typhimurium ATCC 13311 incubated for 24 hrs followed by serial sub-cultivation for 24 hrs by microdilution; type: functional, Salmonella enterica subsp. enterica serovar Typhimurium; details: Salmonella enterica, ATCC 13311, 24 h; outline: as §2
Escherichia coli [15] = test: Antibacterial activity against Escherichia coli ATCC 35210 incubated for 24 hrs followed by serial sub-cultivation for 24 hrs by microdilution; type: functional; details: ATCC 35210, 24 h; outline: as §2
Enterococcus faecalis [16] = test: Antibacterial activity against Enterococcus faecalis isolated from human incubated for 24 hrs followed by serial sub-cultivation for 24 hrs by microdilution; type: functional; outline: as §2
Aspergillus ochraceus [17] = test: Antifungal activity against Aspergillus ochraceus ATCC 12066 after 72 hrs by serial dilution technique; type: functional; details: ATCC 12066, 72 h
Outline: (§3)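 Modified microdilution in 96-well plates. Fungi were kept on malt agar at 4 °C. Spores were washed off in sterile 0.85% saline with 0.1% Tween 80. Compounds were dissolved at 1 mg/ml in 5% DMSO with 0.1% Tween 80 and added to malt broth with inoculum. Plates were shaken at 160 rpm for 72 h at 28 °C. Duplicate, repeated three times.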

Aspergillus niger [18] = test: Antifungal activity against Aspergillus niger ATCC 6275 after 72 hrs by serial dilution technique; type: functional; details: ATCC 6275, 72 h; outline: as §3
Aspergillus flavus [19] = test: Antifungal activity against Aspergillus flavus ATCC 9643 after 72 hrs by serial dilution technique; type: functional; details: ATCC 9643, 72 h; outline: as §3
Talaromyces funiculosus [20] = test: Antifungal activity against Penicillium funiculosum ATCC 36839 after 72 hrs by serial dilution technique; type: functional; details: ATCC 36839, 72 h; outline: as §3
Penicillium ochrochloron [21] = test: Antifungal activity against Penicillium ochrochloron ATCC 9112 after 72 hrs by serial dilution technique; type: functional; details: ATCC 9112, 72 h; outline: as §3
Trichoderma viride [22] = test: Antifungal activity against Trichoderma viride IAM 5061 after 72 hrs by serial dilution technique; type: functional; details: IAM 5061, 72 h; outline: as §3
Candida albicans [23] = test: Antifungal activity against Candida albicans isolated from human after 72 hrs by serial dilution technique; type: functional; outline: as §3
Aspergillus ochraceus [24] = test: Antifungal activity against Aspergillus ochraceus ATCC 12066 incubated for 72 hrs followed by serial sub-cultivation for 72 hrs by serial dilution technique; type: functional; details: ATCC 12066, 72 h
Outline: (§4)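 MFC: material from 72 h malt broth microdilution wells was serially sub-cultured into fresh broth plates and incubated a further 72 h at 28 °C. Fungicidal concentration is taken from growth after sub-culture. Duplicate, repeated three times.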

Aspergillus fumigatus [25] = test: Antifungal activity against Aspergillus fumigatus isolated from human incubated for 72 hrs followed by serial sub-cultivation for 72 hrs by serial dilution technique; type: functional; outline: as §4
Aspergillus niger [26] = test: Antifungal activity against Aspergillus niger ATCC 6275 incubated for 72 hrs followed by serial sub-cultivation for 72 hrs by serial dilution technique; type: functional; details: ATCC 6275, 72 h; outline: as §4
Aspergillus flavus [27] = test: Antifungal activity against Aspergillus flavus ATCC 9643 incubated for 72 hrs followed by serial sub-cultivation for 72 hrs by serial dilution technique; type: functional; details: ATCC 9643, 72 h; outline: as §4
Talaromyces funiculosus [28] = test: Antifungal activity against Penicillium funiculosum ATCC 36839 incubated for 72 hrs followed by serial sub-cultivation for 72 hrs by serial dilution technique; type: functional; details: ATCC 36839, 72 h; outline: as §4
Penicillium ochrochloron [29] = test: Antifungal activity against Penicillium ochrochloron ATCC 9112 incubated for 72 hrs followed by serial sub-cultivation for 72 hrs by serial dilution technique; type: functional; details: ATCC 9112, 72 h; outline: as §4
Trichoderma viride [30] = test: Antifungal activity against Trichoderma viride IAM 5061 incubated for 72 hrs followed by serial sub-cultivation for 72 hrs by serial dilution technique; type: functional; details: IAM 5061, 72 h; outline: as §4
Candida albicans [31] = test: Antifungal activity against Candida albicans isolated from human incubated for 72 hrs followed by serial sub-cultivation for 72 hrs by serial dilution technique; type: functional; outline: as §4
Pseudomonas aeruginosa [32] = test: Ratio of ampicillin MIC to compound MIC for Pseudomonas aeruginosa ATCC 27853; type: functional
Aspergillus ochraceus [33] = test: Ratio of bifonazole to compound for Aspergillus ochraceus ATCC 12066; type: functional
Aspergillus niger [34] = test: Ratio of bifonazole to compound for Aspergillus niger ATCC 6275; type: functional
Talaromyces funiculosus [35] = test: Ratio of bifonazole to compound for Penicillium funiculosum ATCC 36839; type: functional
Penicillium ochrochloron [36] = test: Ratio of bifonazole to compound for Penicillium ochrochloron ATCC 9112; type: functional
Trichoderma viride [37] = test: Ratio of bifonazole to compound for Trichoderma viride IAM 5061; type: functional
Candida albicans [38] = test: Ratio of bifonazole to compound for Candida albicans isolated from human; type: functional
Aspergillus ochraceus [39] = test: Ratio of ketoconazole to compound for Aspergillus ochraceus ATCC 12066; type: functional
Aspergillus fumigatus [40] = test: Ratio of ketoconazole to compound for Aspergillus fumigatus isolated from human; type: functional
Penicillium ochrochloron [41] = test: Ratio of ketoconazole to compound for Penicillium ochrochloron ATCC 9112; type: functional
Candida albicans [42] = test: Ratio of ketoconazole to compound for Candida albicans isolated from human; type: functional
Aspergillus ochraceus [43] = test: Antifungal activity against Aspergillus ochraceus after 72 hrs by serial dilution technique

CCNc1nc(C)c(C(=O)/C=C/c2ccc(OC)cc2)s1
MIC (Staphylococcus aureus [1]): 66.2 µM (≈ 20 µg/mL) | MIC (Bacillus cereus [2]): 66.2 µM (≈ 20 µg/mL) | MIC (Micrococcus flavus [3]): 31.3 µM (≈ 9.47 µg/mL) | MIC (Listeria monocytogenes [4]): 82.8 µM (≈ 25 µg/mL) | MIC (Pseudomonas aeruginosa [5]): 66.2 µM (≈ 20 µg/mL) | MIC (Salmonella typhimurium [6]): 49.7 µM (≈ 15 µg/mL) | MIC (Escherichia coli [7]): 49.7 µM (≈ 15 µg/mL) | MIC (Enterococcus faecalis [8]): 66.2 µM (≈ 20 µg/mL) | MBC (Staphylococcus aureus [9]): 99.3 µM (≈ 30 µg/mL) | MBC (Bacillus cereus [10]): 82.8 µM (≈ 25 µg/mL) | MBC (Micrococcus flavus [11]): 82.5 µM (≈ 24.9 µg/mL) | MBC (Listeria monocytogenes [12]): 99.3 µM (≈ 30 µg/mL) | MBC (Pseudomonas aeruginosa [13]): 82.8 µM (≈ 25 µg/mL) | MBC (Salmonella typhimurium [14]): 49.7 µM (≈ 15 µg/mL) | MBC (Escherichia coli [15]): 66.2 µM (≈ 20 µg/mL) | MBC (Enterococcus faecalis [16]): 99.3 µM (≈ 30 µg/mL) | MIC (Aspergillus ochraceus [17]): 66.2 µM (≈ 20 µg/mL) | MIC (Aspergillus niger [18]): 33.1 µM (≈ 10 µg/mL) | MIC (Aspergillus flavus [19]): 66.2 µM (≈ 20 µg/mL) | MIC (Talaromyces funiculosus [20]): 33.1 µM (≈ 10 µg/mL) | MIC (Penicillium ochrochloron [21]): 66.2 µM (≈ 20 µg/mL) | MIC (Trichoderma viride [22]): 33.1 µM (≈ 10 µg/mL) | MIC (Candida albicans [23]): 66.2 µM (≈ 20 µg/mL) | MFC (Aspergillus ochraceus [24]): 82.8 µM (≈ 25 µg/mL) | MFC (Aspergillus fumigatus [25]): 82.8 µM (≈ 25 µg/mL) | MFC (Aspergillus niger [26]): 66.2 µM (≈ 20 µg/mL) | MFC (Aspergillus flavus [27]): 82.8 µM (≈ 25 µg/mL) | MFC (Talaromyces funiculosus [28]): 66.2 µM (≈ 20 µg/mL) | MFC (Penicillium ochrochloron [29]): 82.8 µM (≈ 25 µg/mL) | MFC (Trichoderma viride [30]): 66.2 µM (≈ 20 µg/mL) | MFC (Candida albicans [31]): 82.8 µM (≈ 25 µg/mL) | Ratio (Pseudomonas aeruginosa [32]): 10 | Ratio (Aspergillus ochraceus [33]): 10 | Ratio (Aspergillus niger [34]): 10 | Ratio (Talaromyces funiculosus [35]): 10 | Ratio (Penicillium ochrochloron [36]): 10 | Ratio (Trichoderma viride [37]): 10 | Ratio (Candida albicans [38]): 10 | Ratio (Aspergillus ochraceus [39]): 10 | Ratio (Aspergillus fumigatus [40]): 10 | Ratio (Penicillium ochrochloron [41]): 10 | Ratio (Candida albicans [42]): 10 | MIC (Aspergillus ochraceus [43]): 66.2 µM (≈ 20 µg/mL)

— ChEMBL document CHEMBL1926569, “Novel (E)-1-(4-methyl-2-(alkylamino)thiazol-5-yl)-3-arylprop-2-en-1-ones as potent antimicrobial agents” (2011)
